In ChEMBL document CHEMBL1148020, “Synthesis and glycogen phosphorylase inhibitor activity of 2,3-dihydrobenzo[1,4]dioxin derivatives” (Bioorg Med Chem, 2007) one finds inhibition and IC50 data, which are given here for 3 molecules.

pIC50: −log10 of the molar value.

The species entered for assay [1] is Homo sapiens. In words: Inhibition of glycogen phosphorylase A at 625 uM.
Assay [2] addresses T1, Glycogen phosphorylase, liver form (Homo sapiens) (UniProt P06737).
T1 sequence (whole entry): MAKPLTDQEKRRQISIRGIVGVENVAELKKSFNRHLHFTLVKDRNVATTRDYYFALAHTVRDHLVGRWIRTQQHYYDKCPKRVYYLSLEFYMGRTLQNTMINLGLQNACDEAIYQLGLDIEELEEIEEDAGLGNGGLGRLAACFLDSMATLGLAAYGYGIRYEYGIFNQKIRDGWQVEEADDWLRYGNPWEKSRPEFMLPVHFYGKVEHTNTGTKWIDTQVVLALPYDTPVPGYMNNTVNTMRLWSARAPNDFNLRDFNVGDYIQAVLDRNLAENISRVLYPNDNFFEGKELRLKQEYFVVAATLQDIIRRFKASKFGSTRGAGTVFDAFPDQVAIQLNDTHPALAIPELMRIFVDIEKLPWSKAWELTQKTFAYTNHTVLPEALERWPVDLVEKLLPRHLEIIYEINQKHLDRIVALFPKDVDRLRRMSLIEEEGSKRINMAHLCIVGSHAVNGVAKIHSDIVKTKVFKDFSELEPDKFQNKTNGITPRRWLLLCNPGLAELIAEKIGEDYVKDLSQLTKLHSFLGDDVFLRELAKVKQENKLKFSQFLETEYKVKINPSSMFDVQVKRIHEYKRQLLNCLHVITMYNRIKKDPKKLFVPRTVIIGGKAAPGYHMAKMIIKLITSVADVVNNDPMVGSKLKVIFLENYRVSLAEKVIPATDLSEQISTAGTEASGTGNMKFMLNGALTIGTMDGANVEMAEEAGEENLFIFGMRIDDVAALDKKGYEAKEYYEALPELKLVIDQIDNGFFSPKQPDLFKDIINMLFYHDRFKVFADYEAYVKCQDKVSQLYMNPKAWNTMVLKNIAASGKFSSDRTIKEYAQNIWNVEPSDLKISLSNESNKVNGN
In words: Inhibition of liver glycogen phosphorylase B at 625 uM.

The species entered for assay [3] is Homo sapiens. In words: Inhibition of glycogen phosphorylase at 625 uM.
Assay [4] can be described thus: Inhibition of glycogen phosphorylase. Set-up: species or system Homo sapiens. Summed up:
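Activity measured in the glycogen-synthesis direction at 30 °C with 1% glycogen, with or without glucose-1-phosphate substrate. Buffer was 50 mM triethanolamine/HCl pH 6.8 with 100 mM KCl, 1 mM dithiothreitol and 1 mM EDTA. Muscle or liver phosphorylase a was run without AMP. Phosphorylase b was run with AMP: 1 mM for muscle, 2 mM for liver. Kinetic analysis followed the authors' earlier protocol.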

Regarding `O=C1N=C(O)S/C1=C\c1ccc(OCC2COc3ccccc3O2)cc1` (configuration not stated), the inhibition in assay [1], in assay [2] and in assay [3] was 20% each time.

Regarding `O=C1NC(=O)C(Cc2ccc(OCC3COc4ccccc4O3)cc2)S1` (configuration not stated), the inhibition in assay [1], in assay [2] and in assay [3] was 20% in each case.

`O=C1NC(=O)C(Cc2ccc(OCC3COc4cc5c(cc4O3)OCO5)cc2)S1` (configuration not stated): the negative logarithm of the IC50 (pIC50) in assay [4] was 2.15.
